Screening data as filed in PubChem.
Compounds with a hit are over-represented: about 1.9% of the library has one in this group of screens.
NadD inh = NadD (S. aureus) enzyme inhibition | AID 602399 | purified NadD enzyme, colorimetric absorbance read-out | inhibition, % at 20 µM | 0.78% of 360,000 active; in the data active means inhibition above about 26%
IMP-1 inh = inhibitors of Pseudomonas aeruginosa IMP-1 metallo-beta-lactamase. purified IMP-1, nitrocefin hydrolysis, epi-absorbance fluorescence. inhibition, % at 5.6 µM. 0.45% of 290,000 active. AID 1556;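 active means inhibition above the mean plus 3 SD of all compounds in the same screening run, cut at about 4.5% in these data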;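 further: 0% = IMP-1 with DMSO and 100% = DMSO wells lacking enzyme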
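Test system: recombinant IMP-1 enzyme, purified / Medium: HEPES buffer pH 7.1 with ZnSO4 and Brij 35 / Doses: single dose, 5.6 µM / Times: 25 °C, 15 min preincubation, 25 min reaction / Detection: Epi-absorbance via hydrolysed-nitrocefin quenching of white-plate fluorescence, 480/530 nm, EDTA stop / Evaluation: percent inhibition from optical density relative to buffer-blank wells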
VIM-2 inh = blocks Pseudomonas aeruginosa VIM-2 metallo-beta-lactamase; purified VIM-2, nitrocefin hydrolysis, epi-absorbance fluorescence; inhibition, % at 5.6 µM; 0.89% of 290,000 active;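 active means inhibition above the mean of all tested compounds plus 3 SD, cutoff set per screening run, cut at about 7.5% in these data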;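 further: red hydrolysis product quenches plate fluorescence so inhibitors raise well fluorescence; 0% = enzyme with DMSO and 100% = DMSO without enzyme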
core dimer inh = blocks dimerization of HCV core protein | AID 1899 | 0.33% of 300,000 active | inhibition, % at 5 µM | TR-FRET GST/Flag-core106 dimerization, 1536-well;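 active means inhibition above the mean of all tested compounds plus 3 SD, set per screening campaign, cut at about 45% in these data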
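assay system = GST-tagged and Flag-tagged HCV core protein residues 1-106 | controls = unlabelled core106 and no-GST-core106 wells | incubation = compound-protein-antibody incubation 4 h at 22.5 °C | probe or stimulus = Eu donor and XL665 acceptor anti-tag antibodies | read-out = % inhibition based on acceptor/donor emission ratio | signal = TR-FRET 671 and 617 nm emission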
Starred values were filed as active, the others as inactive; . = not tested or not shown.

SMILES | NadD inh | IMP-1 inh | VIM-2 inh | core dimer inh
Cc1cc(NS(=O)(=O)c2cc(Cl)sc2Cl)no1 | -2 | -4 | -3 | -1
Cc1ccc(S(=O)(=O)N(C)c2nc3ccccc3[nH]c2=S)cc1 | 21 | 8.7* | 2 | 7
CN(C)CCCN(C(=O)c1ccc(S(=O)(=O)N(C)C2CCCCC2)cc1)c1nc2ccc(Br)cc2s1 | -2 | 1 | 0 | -15
COCCn1cnnc1SCC(=O)c1ccc(S(=O)(=O)N2CCCC2)cc1 | 7 | -3 | -1 | 54*
CC(=O)Nc1ccc(NC(=O)C(C)OC(=O)C2CCN(S(=O)(=O)c3ccc4c(c3)OCCO4)CC2)cc1 (stereo not drawn) | 0 | . | . | -6
Cn1c(=O)c2sccc2n2c(CCCC(=O)NCc3cccnc3)nnc12 | 2 | -3 | 11* | -3
Cc1cc2nc(C3CCN(C(=S)NCCCOC(C)C)CC3)[nH]c2cc1C | -8 | -3 | -4 | 1
COc1cccc(/C=N/NC(=S)Nc2cccc(C(=O)O)c2)c1 | -2 | -2 | 9.1* | -4
Cc1ccc(/C=C2/SC(=O)NC2=S)o1 | -2 | 5.3* | 4 | .
CC(=O)Oc1ccc(C(=O)Nc2ccc(C3(C#N)CCCC3)cc2)cc1 | -7 | 12* | 0 | -3
CN1CCN(c2nc(-c3cccc([N+](=O)[O-])c3)nc3ccccc23)CC1 | -9 | 1 | 8.6* | 2
OCCCc1nc2n(n1)C(c1cccs1)C=C(c1ccccc1)N2 (stereo not drawn) | . | -1 | 8.4* | 0
CCCNC(=O)C1(C)CCCN(C(=O)c2cccc(Cl)c2)C1 (stereo not drawn) | 0 | . | . | .
CCS(=O)(=O)N1CCN(c2ccc([N+](=O)[O-])c(NCC3CCCO3)c2)CC1 (stereo not drawn) | 4 | 0 | 2 | 1
CCN(CC)CCCOc1nc(C)nc2c1oc1ccccc12 | 0 | 1 | 31* | .
CC(C)=CC(=O)N1CCC(N2CCC(C(=O)NCC3CCCO3)CC2)CC1 (stereo not drawn) | 0 | -2 | -1 | -5
NC(=O)c1ccc(SCC(=O)OCC(=O)NCc2cccs2)c([N+](=O)[O-])c1 | 4 | . | . | .
Cc1cc([N+](=O)[O-])c2c(c1C)C1C=CCC1C(c1ccccn1)N2 (stereo not drawn) | . | 5.9* | 1 | 31
O=C(COc1ccccc1Cl)c1ccc[nH]1 | 4 | -3 | -2 | 67*
CCc1nnc(NC(=O)c2ccc(OC)cc2)s1 | -6 | -1 | 1 | -2
COC1OC2COC(c3ccccc3)OC2C(NC(C)=O)C1OC(C)=O (stereo not drawn) | -2 | . | . | .
CSc1nnc2c(n1)OC(C)=Nc1ccccc1-2 | -4 | -2 | 11* | -2
CC(C)(CO)CN1CCC(n2nccc2NC(=O)C2CCCC2)CC1 | 0 | -2 | -1 | 0
CC1(c2nnc(Cc3ccccc3)o2)CC(c2cccc(F)c2)=NO1 (stereo not drawn) | -5 | . | . | -16
Cc1ccc2[nH]c(C)c(CCNC(=O)c3c(N)no[n+]3[O-])c2c1 | -5 | 0 | 3 | -4
SMILES | NadD inh | IMP-1 inh | VIM-2 inh | core dimer inh
CCC(C)(C)NC(=O)CN(C(=O)c1csnn1)c1ccccc1-c1ccccc1 | -3 | -3 | -2 | -2
O=C(Cc1ccc(-c2ccccc2)cc1)Nc1ccccn1 | 4 | 34* | -2 | 4
Cc1cccc(C(=O)OCC(=O)N2c3ccccc3CC2C)c1C (stereo not drawn) | -8 | . | . | .
Oc1c(/C=C/C=C/C=Nc2ccccc2)sc(=S)n1Cc1ccccc1 | 32* | 4 | -1 | 50*
O=C(NN1C(=O)C2C(c3ccccc3)C=CC(c3ccccc3)C2C1=O)c1ccncc1 (stereo not drawn) | 5 | 12* | 0 | 3
C/C(=N\NC(=O)C(N)=O)c1cccc([N+](=O)[O-])c1 | 7 | 15* | -2 | -1
CCN1C(=O)/C(=C/c2cn(-c3ccccc3)nc2-c2cccnc2)SC1=S | 10 | . | . | .
CN1C(=S)NC(C)(C)CC1(C)c1ccc(O)cc1O (stereo not drawn) | -6 | -3 | 8.3* | -11
Cn1c(=O)oc2cc(S(=O)(=O)N3CCC(C(=O)NCc4ccccc4Cl)CC3)ccc21 | -5 | 0 | 0 | 10
O=C(Nc1ccc(Nc2ccncc2)cc1)c1ccc(Nc2ccnc3ccc([N+](=O)[O-])cc23)cc1 | 18 | 21* | 36* | .
CC(C(=O)O)N1C(=O)/C(=C/C=C/c2ccco2)SC1=S (stereo not drawn) | 27 | 5.8* | -2 | 75*
CCOC(=O)c1cc(-c2ccccc2)sc1NC(=O)COC(=O)c1ccc(Cl)c(S(N)(=O)=O)c1 | 42* | 0 | 2 | 22
CCOc1ccc(S(=O)(=O)N2CC(=O)Nc3ccccc32)cc1 | -12 | -2 | -2 | -4
Cc1c(Cc2ccccc2)c(=O)oc2c(C)c(OC(C)C(=O)N[C@@H](Cc3ccccc3)C(=O)O)ccc12 (stereo partly drawn) | 2 | -4 | -3 | 29
O=C1Nc2ccccc2/C1=C/c1cccnc1 | -9 | -3 | -1 | -4
CCN(CC)S(=O)(=O)c1ccc(Cl)c(C(=O)OCC(=O)c2c(N)n(C)c(=O)n(C)c2=O)c1 | -7 | -2 | -2 | 6
CC(C)C(NC(=O)OCc1ccccc1)C(=O)OCC(=O)NCc1ccco1 (stereo not drawn) | 4 | -2 | -2 | 75*
COc1cccc(NC(=O)C2CCCN(S(C)(=O)=O)C2)c1 (stereo not drawn) | -8 | -1 | -1 | -4
COc1ccccc1C(=O)NC(=S)NNC(=O)c1sc2ccccc2c1Cl | 3 | -4 | -4 | -5
CCOC(=O)C1=CCN(S(=O)(=O)c2ccc(Br)cc2)C1c1cccc(C)c1 (stereo not drawn) | -1 | . | . | .
CC1(C)CC(C)(c2ccc(O)cc2O)N(c2ccc3ccccc3c2)C(=S)N1 (stereo not drawn) | 2 | -3 | -1 | 6
CCOC(=O)c1cc2c(=O)n3ccccc3nc2n(Cc2ccco2)c1=NC(=O)c1ccccc1OC | 28 | -4 | -1 | 11
Cc1cc(SCC(=O)NC(=O)NCc2ccco2)nc2c(C)cccc12 | 1 | -2 | -1 | 48*
CCOC(=O)c1c(-c2ccco2)csc1NC(=O)COC(=O)c1cnc(C)cn1 | 14 | . | . | 52*
CN(C)c1ccc(C=c2c3ccccc3n3c2c2c([n+]3C)CCCC2)cc1 | -1 | . | . | .
COCCCNCCCOc1ccc(C(C)(C)c2ccccc2)cc1 | -6 | -2 | -4 | -2
Cc1nc2c(sc(=S)n2Cc2ccco2)c(=O)n1CC(=O)Nc1ccccc1 | 15 | 1 | -1 | 21
COc1ccc(Cl)cc1C(Nc1cccnc1)c1ccc2cccnc2c1O (stereo not drawn) | 40* | -2 | -1 | 5
CS(=O)(=O)Nc1ccc(-c2ccc(/C=C3\SC(N)=NC3=O)o2)cc1 | -8 | 0 | 8.8* | -26
